A word on the clearance: it is a measure of how efficiently the substance is removed, as volume per time. The term EC50 denotes the concentration needed to bring the measured effect to its halfway point. What is called half-life is the time in which the quantity being followed falls by half. As a reminder, the bioavailability is dose-corrected exposure relative to a reference, in per cent.

The structures appear in SMILES notation.

Series [1] has as its target T1, Guanylate cyclase soluble subunit alpha-1 (Rattus norvegicus) (UniProt P19686).
T1 sequence (whole entry): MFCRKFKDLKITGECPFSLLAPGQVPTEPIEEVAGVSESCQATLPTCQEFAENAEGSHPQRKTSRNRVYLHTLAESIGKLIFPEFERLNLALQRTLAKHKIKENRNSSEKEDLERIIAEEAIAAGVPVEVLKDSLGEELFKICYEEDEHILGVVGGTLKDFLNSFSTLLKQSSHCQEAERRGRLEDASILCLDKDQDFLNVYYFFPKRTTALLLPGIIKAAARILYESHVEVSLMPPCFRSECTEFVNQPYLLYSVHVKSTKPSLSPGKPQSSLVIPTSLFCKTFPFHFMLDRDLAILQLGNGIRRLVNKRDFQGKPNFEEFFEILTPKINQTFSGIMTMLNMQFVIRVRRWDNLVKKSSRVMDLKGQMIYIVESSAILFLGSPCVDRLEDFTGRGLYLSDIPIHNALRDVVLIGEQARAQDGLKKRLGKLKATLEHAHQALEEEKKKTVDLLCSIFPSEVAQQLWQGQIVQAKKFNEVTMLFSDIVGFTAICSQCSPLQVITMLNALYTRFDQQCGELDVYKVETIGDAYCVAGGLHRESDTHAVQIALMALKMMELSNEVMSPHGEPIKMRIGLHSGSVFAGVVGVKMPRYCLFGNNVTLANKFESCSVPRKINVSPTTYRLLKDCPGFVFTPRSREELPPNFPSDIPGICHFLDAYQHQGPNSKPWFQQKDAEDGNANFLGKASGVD
The experiment in a line: Activation of recombinant rat sGC alpha1 subunit expressed in CHO cells assessed as induction of [32P-cGMP] formation using alpha-[32P-GTP] as substrate measured after 6 mins by luminescence assay. In kind it is cell-based. Conditions: filed as activator; call rule not given here.

Series [2] is described as follows: Clearance in Wistar rat at 0.3 mg/kg, iv measured up to 24 hrs by LC-MS analysis. Conditions: in vivo. The series is classed as ADME, organism-based. In short, it runs like this: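 Rats dosed iv at 0.3 mg/kg; blood clearance determined.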
Series [3] is described as follows: Plasma clearance in iv dosed Beagle dog measured up to 24 hrs by LC-MS analysis. In kind it is ADME, organism-based, Canis lupus familiaris.
A short description of series [4]: Plasma clearance in iv dosed cynomolgus monkey measured up to 24 hrs by LC-MS analysis. The series is classed as ADME, organism-based, Macaca fascicularis.
Series [5] addresses T2, Cytochrome P450 1A2 (Homo sapiens, UniProt P05177).
T2 sequence (P05177 whole entry): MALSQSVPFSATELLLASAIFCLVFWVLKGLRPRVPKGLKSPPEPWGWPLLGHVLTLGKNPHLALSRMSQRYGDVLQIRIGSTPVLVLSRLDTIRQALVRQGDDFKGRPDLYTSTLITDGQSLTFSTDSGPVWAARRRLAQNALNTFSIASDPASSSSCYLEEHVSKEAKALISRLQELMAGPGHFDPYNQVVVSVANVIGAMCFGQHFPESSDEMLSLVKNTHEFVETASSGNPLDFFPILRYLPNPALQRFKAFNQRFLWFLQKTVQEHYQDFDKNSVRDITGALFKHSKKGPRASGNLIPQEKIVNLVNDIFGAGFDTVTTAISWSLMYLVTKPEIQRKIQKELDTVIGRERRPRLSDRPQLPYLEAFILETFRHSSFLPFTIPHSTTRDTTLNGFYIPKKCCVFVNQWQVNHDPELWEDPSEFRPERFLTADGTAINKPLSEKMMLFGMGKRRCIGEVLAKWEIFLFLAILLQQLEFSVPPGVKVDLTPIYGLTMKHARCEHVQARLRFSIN
The experiment in a line: Induction of CYP1A2 in human hepatocytes at > 10000 ng/ml using phenacetin as substrate incubated for 60 mins by LC-MS/MS analysis. In kind it is ADME, cell-based, Hepatocyte. To be noted: 1 h.

A further series has as its target Cytochrome P450 3A4 (Homo sapiens, UniProt P08684). The experiment in a line: Induction of CYP3A4 in human hepatocytes at > 10000 ng/ml using phenacetin as substrate incubated for 60 mins by LC-MS/MS analysis. To be noted: 1 h. The series is classed as ADME, cell-based, Hepatocyte.
Series [6] addresses T1, Guanylate cyclase soluble subunit alpha-1 (Rattus norvegicus). As to the kind of experiment: Activation of recombinant rat sGC alpha1 subunit expressed in CHO cells assessed as induction of [32P-cGMP] formation by measuring efficacy using alpha-[32P-GTP] as substrate measured after 6 mins by luminescence assay relative to control. The series is classed as cell-based. Conditions: filed as activator.

Series [7] in a line: Activation of recombinant rat sGC expressed in CHO cells by luminescence assay. The series is classed as cell-based. To be noted: CHO. In short, it runs like this: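 Stable CHO reporter cell line overexpressing rat sGC; cGMP formation read as luminescence. EC50 from concentration–response. MEC taken as lowest concentration giving at least threefold increase in basal luminescence.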

The nature of series [8]: Volume of distribution at steady state in iv dosed Wistar rat measured up to 24 hrs by LC-MS analysis. In kind it is ADME, organism-based. Conditions: in vivo, read-out: Vdss. In short, it runs like this: (§1)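 Three animals per species and strain received an intravenous dose. Steady-state volume of distribution (L/kg) was derived from the blood concentration–time profile, alongside blood clearance and terminal half-life.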

The nature of series [9]: Half life in iv dosed Wistar rat measured up to 24 hrs by LC-MS analysis. The series is classed as ADME, organism-based. Conditions: in vivo.
The nature of series [10]: Oral bioavailability in Wistar rat measured up to 24 hrs by LC-MS analysis. To be noted: in vivo. In kind it is ADME, organism-based.
Series [11] can be described thus: Volume of distribution at steady state in iv dosed Beagle dog measured up to 24 hrs by LC-MS analysis. The series is classed as ADME, organism-based, Canis lupus familiaris. To be noted: in vivo, read-out: Vdss. In short, it runs like this:
as §1

Series [12] is described as follows: Half life in iv dosed Beagle dog measured up to 24 hrs by LC-MS analysis. The series is classed as ADME, organism-based, Canis lupus familiaris. Conditions: in vivo.
Series [13] is described as follows: Oral bioavailability in Beagle dog measured up to 24 hrs by LC-MS analysis. In kind it is ADME, organism-based, Canis lupus familiaris. Conditions: in vivo.
The nature of series [14]: Volume of distribution at steady state in iv dosed cynomolgus monkey measured up to 24 hrs by LC-MS analysis. Conditions: in vivo, read-out: Vdss. In kind it is ADME, organism-based, Macaca fascicularis. In short, it runs like this: as §1
Series [15] in a line: Half life in iv dosed cynomolgus monkey measured up to 24 hrs by LC-MS analysis. The series is classed as ADME, organism-based, Macaca fascicularis. Conditions: in vivo.
The nature of series [16]: Oral bioavailability in cynomolgus monkey measured up to 24 hrs by LC-MS analysis. In kind it is ADME, organism-based, Macaca fascicularis. Conditions: in vivo.
In series [17] the target is T2, Cytochrome P450 1A2. The experiment in a line: Induction of CYP1A2 in human hepatocytes at > 123 ng/ml using phenacetin as substrate incubated for 60 mins by LC-MS/MS analysis. The series is classed as ADME, cell-based, Hepatocyte. To be noted: 1 h.
A short description of series [18]: Induction of CYP3A4 in human hepatocytes using phenacetin as substrate incubated for 60 mins by LC-MS/MS analysis. Conditions: 1 h.

Chain of Cytochrome P450 3A4 (P08684 whole entry): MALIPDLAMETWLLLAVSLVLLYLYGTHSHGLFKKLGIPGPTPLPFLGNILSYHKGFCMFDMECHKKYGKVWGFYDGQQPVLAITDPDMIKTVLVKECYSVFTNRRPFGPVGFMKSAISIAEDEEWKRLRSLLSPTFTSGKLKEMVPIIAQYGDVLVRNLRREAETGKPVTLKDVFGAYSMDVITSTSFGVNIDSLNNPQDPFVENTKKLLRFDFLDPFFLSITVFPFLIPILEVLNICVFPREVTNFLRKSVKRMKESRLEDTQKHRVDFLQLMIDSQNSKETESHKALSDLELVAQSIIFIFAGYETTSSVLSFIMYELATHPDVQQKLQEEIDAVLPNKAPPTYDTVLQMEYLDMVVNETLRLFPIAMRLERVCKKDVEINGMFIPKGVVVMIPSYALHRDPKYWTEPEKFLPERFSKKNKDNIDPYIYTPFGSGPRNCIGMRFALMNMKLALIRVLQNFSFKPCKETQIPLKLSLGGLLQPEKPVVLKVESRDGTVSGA

Regarding `O=C(O)CCc1cccc(NC(=O)[C@H](c2ccc(CN3N=C(c4ccccc4)OCC3=O)cc2)C2CCCC2)c1`, the MEC in series [1] was found to be 10 nM. Further, the values for the clearance in series [2], in [3] and in series [4] were 64.2 mL/min/kg, 2.67 mL/min/kg and 14.3 mL/min/kg, respectively. Besides, the Activity result at Cytochrome P450 1A2 [5] and on Cytochrome P450 3A4 was “Not Active” each time.

`Cc1c(CCC(=O)O)cccc1NC(=O)[C@H](c1ccc(CN2N=C(c3ccccc3)OCC2=O)cc1)C1CCCC1`: the MEC in [1] turned out to be 3 nM. In addition, the Efficacy in series [6] came to 110%. Further, the EC50 in [7] is 27 nM. Besides, the Activity entry on Cytochrome P450 1A2 [5] and on Cytochrome P450 3A4 was “Not Active” each time.

`C[C@H]([C@H](C(=O)Nc1cc(C[C@H](C)C(=O)O)ccc1Cl)c1ccc(Cl)cc1)C(F)(F)F`: the MEC in [1] stood at 10 nM. For the same compound, the Efficacy in [6] was 63%. The clearance in series [2] was 2.83 mL/min/kg; in [3], 6.33 mL/min/kg; in series [4], 0.833 mL/min/kg. Also, the EC50 in [7] worked out at 43 nM. Besides, the Vd in [8] worked out at 2 L/kg; in series [11], 2.1 L/kg; in [14], 0.55 L/kg. Further, the figures for the half-life in series [9], in series [12] and in [15] were 13 h, 9.3 h and 8.3 h, respectively. Further, the bioavailability in [10] is 100%; in series [13], 78%; in series [16], 100%. For the same compound, the Activity result at Cytochrome P450 1A2 [17] is “Not Active”; in series [18], 266 nM.

The values are drawn from ChEMBL document CHEMBL4808182, “Discovery of the Soluble Guanylate Cyclase Activator Runcaciguat (BAY 1101042)” (J Med Chem, 2021).
